The Ki is a dissociation constant, usually derived from enzyme kinetics or from competition with a known ligand. The term EC50 denotes the concentration giving half of the maximal effect. Broadly, the Emax is the size of the effect at its maximum, as opposed to the concentration needed.

Here are results for five compounds from ChEMBL document CHEMBL2440006, “Mastering tricyclic ring systems for desirable functional cannabinoid activity” (Eur J Med Chem, 2013).

Each structure is given as a SMILES string. Calls of active or inactive are those of the source.

Experiment [1] deals with T1, Cannabinoid receptor 2 (Homo sapiens, UniProt P34972). The experiment in a line: Reduction of CP55940-induced human CB2 receptor internalization expressed in HEK293 cells at 3 uM relative to control. The experiment is classed as cell-based. The arrangement: scale not given: the % may be the effect or the level left.
T1 sequence (P34972 whole entry): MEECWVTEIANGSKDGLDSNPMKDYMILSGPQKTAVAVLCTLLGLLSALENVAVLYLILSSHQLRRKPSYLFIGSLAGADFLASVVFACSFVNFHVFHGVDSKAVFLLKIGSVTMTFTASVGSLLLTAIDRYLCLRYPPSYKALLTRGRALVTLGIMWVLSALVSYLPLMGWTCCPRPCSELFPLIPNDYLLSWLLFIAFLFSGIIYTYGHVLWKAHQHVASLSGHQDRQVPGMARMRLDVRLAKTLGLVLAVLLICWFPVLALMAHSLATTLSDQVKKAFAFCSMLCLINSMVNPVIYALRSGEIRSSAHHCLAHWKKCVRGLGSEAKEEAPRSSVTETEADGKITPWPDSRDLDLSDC
The nature of experiment [2]: Selectivity ratio of Ki for rat CB1 receptor to Ki for human CB2 receptor.
Experiment [3] concerns the target T1, Cannabinoid receptor 2. The experiment in a line: Displacement of [3H]-CP55940 from human CB2 receptor expressed in HEK293 cells after 1.5 hrs by microbeta liquid scintillation counting analysis. The following applies: read-out: Ki. The class given is cell-based. The method in brief: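 Membranes from rat brain homogenate (CB1) or HEK293 cells expressing human CB2. GF/B filtration, then scintillation counting. IC50 by three-parameter logistic fit, Ki by Cheng-Prusoff. Three experiments in triplicate.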

The target of experiment [4] is T1, Cannabinoid receptor 2. The experiment in a line: Induction of human CB2 receptor internalization expressed in HEK293 cells at 10 uM relative to CP55940. The class given is cell-based. A digest of the protocol:
(§1)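 Cells stably expressing human CB1 or human CB2 receptors, exposed to test compound alone. […] Mean of two determinations.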

For experiment [5], the target named is Cannabinoid receptor 1 (Rattus norvegicus, UniProt P20272). Nature of the experiment: Displacement of [3H]-CP55940 from CB1 receptor in rat brain homogenate after 1.5 hrs by microbeta liquid scintillation counting analysis. The class given is tissue-based. The following applies: read-out: Ki. The method in brief: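 Membranes from rat brain homogenate (CB1) or HEK293 cells expressing human CB2. […] GF/B filtration, then scintillation counting. […] IC50 by three-parameter logistic fit, Ki by Cheng-Prusoff. Three experiments in triplicate.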
Cannabinoid receptor 1, sequence (P20272 whole entry): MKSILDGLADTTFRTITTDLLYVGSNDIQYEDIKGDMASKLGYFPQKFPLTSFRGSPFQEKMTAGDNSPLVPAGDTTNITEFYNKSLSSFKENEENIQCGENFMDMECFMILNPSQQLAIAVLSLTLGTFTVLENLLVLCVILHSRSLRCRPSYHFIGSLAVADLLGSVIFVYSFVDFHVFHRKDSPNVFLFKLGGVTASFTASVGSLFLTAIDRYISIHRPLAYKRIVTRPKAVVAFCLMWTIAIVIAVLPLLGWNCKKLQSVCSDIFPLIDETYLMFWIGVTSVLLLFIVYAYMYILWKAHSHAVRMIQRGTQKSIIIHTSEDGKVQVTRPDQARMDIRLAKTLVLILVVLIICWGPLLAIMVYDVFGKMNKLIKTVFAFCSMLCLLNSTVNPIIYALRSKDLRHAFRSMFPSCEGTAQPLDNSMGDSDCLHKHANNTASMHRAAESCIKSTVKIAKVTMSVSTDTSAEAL
For orientation: Displacement assays read how much labelled ligand stays bound in the presence of the test substance.

In experiment [6] the target is Cannabinoid receptor 1 (Homo sapiens) (UniProt P21554). The experiment in a line: Induction of human CB1 receptor internalization expressed in HEK293 cells at 10 uM relative to CP55940. The experiment is classed as cell-based. A digest of the protocol: as §1
Cannabinoid receptor 1 (Homo sapiens), sequence (P21554 whole entry): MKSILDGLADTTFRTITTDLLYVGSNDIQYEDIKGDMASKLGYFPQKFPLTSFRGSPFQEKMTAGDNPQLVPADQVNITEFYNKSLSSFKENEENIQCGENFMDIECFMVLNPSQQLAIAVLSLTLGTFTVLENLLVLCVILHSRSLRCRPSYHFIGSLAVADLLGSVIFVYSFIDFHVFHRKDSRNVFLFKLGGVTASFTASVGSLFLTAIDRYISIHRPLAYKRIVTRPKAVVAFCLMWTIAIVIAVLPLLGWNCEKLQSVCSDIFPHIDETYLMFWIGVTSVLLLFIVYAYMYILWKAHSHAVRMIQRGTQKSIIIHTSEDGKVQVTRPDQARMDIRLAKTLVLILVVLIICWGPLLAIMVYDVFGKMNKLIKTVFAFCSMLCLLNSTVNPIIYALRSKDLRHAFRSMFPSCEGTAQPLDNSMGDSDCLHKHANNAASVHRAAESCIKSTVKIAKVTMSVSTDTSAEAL
The target of experiment [7] is T1, Cannabinoid receptor 2. The experiment in a line: Antagonist activity at human recombinant […] receptor expressed in CHO cells at 1 uM after 1 hr by [35S]GTPgammaS binding assay. The class given is functional, cell-based. In general terms: GTPγS resists hydrolysis and so accumulates on activated G proteins.
The target in experiment [8] is T1, Cannabinoid receptor 2. Nature of the experiment: Agonist activity at human recombinant CB2 receptor expressed in CHO cells after 1 hr by [35S]GTPgammaS binding assay. The experiment is classed as functional, cell-based.
In experiment [9] the target is T1, Cannabinoid receptor 2. The experiment in a line: Agonist activity at human recombinant CB2 receptor expressed in CHO cells after 1 hr by [35S]GTPgammaS binding assay relative to CP55940. The class given is functional, cell-based. The method in brief: (§2)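 Membranes from CHO cells expressing hCB1 or hCB2, preincubated at least 15 min on ice with 30 μM GDP solution. GTP-γ-[35S] with WGA-PVT SPA beads. Eight concentrations, 0.001–10 μM, in duplicate. Incubated 1 h at room temperature, centrifuged, then a further 1 h before counting. […] Mean of two determinations.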

In experiment [10] the test system is Rattus norvegicus. The experiment in a line: Antiallodynic activity in ip dosed Sprague-Dawley rat spinal nerve ligation model of neuropathic pain assessed as reduction of tactile allodynia. The class given is functional, organism-based. A digest of the protocol:
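Male Sprague Dawley rats, 120–150 g. Left L5/L6 spinal nerves ligated under isoflurane; tested three weeks later. Single i.p. bolus, 5–20 mg/kg, in 30% hydroxypropyl-β-cyclodextrin in PBS, prepared within 1 h before injection. Paw withdrawal threshold by von Frey filaments, 50% threshold by up-down method. Seven rats per group. Repeated-measures ANOVA with Dunnett's test vs time 0.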

Experiment [11] concerns the target T1, Cannabinoid receptor 2. Nature of the experiment: Agonist activity at human recombinant […] receptor expressed in CHO cells at 1 uM after 1 hr by [35S]GTPgammaS binding assay. The experiment is classed as functional, cell-based.
Experiment [12] concerns the target T1, Cannabinoid receptor 2. Nature of the experiment: Inverse agonist activity at human recombinant CB2 receptor expressed in CHO cells after 1 hr by [35S]GTPgammaS binding assay relative to CP55940. The experiment is classed as functional, cell-based. A digest of the protocol:
as §2

For experiment [13], the target named is Cannabinoid receptor 1 (Homo sapiens) (UniProt P21554). Nature of the experiment: Partial agonist activity at human recombinant CB1 receptor expressed in CHO cells after 1 hr by [35S]GTPgammaS binding assay relative to CP55940. The class given is functional, cell-based. A digest of the protocol:
as §2

The target is the same in experiment [14]. The experiment in a line: Agonist activity at human recombinant CB1 receptor expressed in CHO cells after 1 hr by [35S]GTPgammaS binding assay relative to CP55940. The class given is functional, cell-based. The method in brief: as §2
Experiment [15] concerns the target T1, Cannabinoid receptor 2. Nature of the experiment: Partial agonist activity at human recombinant CB2 receptor expressed in CHO cells after 1 hr by [35S]GTPgammaS binding assay relative to CP55940. The class given is functional, cell-based. A digest of the protocol: as §2

In the case of `CCCCCn1c2ccccc2c2cc(C(=O)c3ccccc3)ccc21`, the Activity was over 50% in experiment [1], 39.3% in experiment [4] and 77% in experiment [6]. Moreover, the Ratio Ki in experiment [2] came to 2.88. Moreover, the Ki in experiment [3] came out at 101 nM; in experiment [5] it was 291 nM.
Turning to `CCCCCn1c2ccccc2c2cc(C(=O)NCC(C)(C)C)ncc21`, the Activity in experiment [1] was over 50%; in [4] it was 0.1%; in experiment [6] it was 34.7%. Also, the Ratio Ki in [2] worked out at 1.65. The results for the Ki in [3] and in experiment [5] were 26.5 nM and 43.6 nM, respectively.
Take `CS(=O)(=O)NCCCn1c2ccccc2c2cc(C(=O)N3CCCCC3)ccc21`: the result in experiment [7] and in experiment [11] was inactive. The concentration giving a half-maximal response (EC50) in [8] stood at 7.3 nM. Also, in experiment [9], the Emax turned out to be 59.6%. Besides, the Ratio Ki in experiment [2] was 23.7. Besides, the Activity result was “Dose-dependent effect” in [10], 116% in experiment [4] and 54.1% in experiment [6]. Besides, the Ki in [3] is 62 nM; in [5] it was 1470 nM.
As for `CCCCCn1c2ccc(C(=O)N3CCCCC3)cc2c2ccc(OC)cc21`, the outcome in [1] was Active. Also, the Ratio Ki in [2] came out at 1.71. The Emax in experiment [12] is -76.4%; in [13], 30.4%. For the same compound, the Activity in [4] was -1.1%; in [6] it was 33.4%.
With `CCCCCn1c2ccccc2c2cc(C(=O)N3CCCCC3)ccc21`, the Emax was determined as 73.6% in [14] and 30.8% in experiment [15]. The Ratio Ki in experiment [2] is 1.05. The Ki is 73 nM in experiment [3] and 77 nM in experiment [5]. For the same compound, the figures for the Activity in experiment [4] and in [6] were 118% and 140%, respectively.
